Rows were chosen to be rich in hits. Some 3.5% of all compounds tested hit in one or more screens of this group.
Wnt bcat act = Wnt/beta-catenin pathway activation; Wnt/beta-catenin reporter cell assay, activator, plate reader; activation, % at 9.35 µM; 300,000 tested, 1.2% active; in the data active means activation above about 30%, passing the limit was not always enough; inconclusive means no clear call, values can overlap the other calls
HIV Env fusion = HIV envelope-mediated fusion inhibition. HeLa-JRFL Env/CEM21 cell fusion, luciferase. 360,000 tested, 1.1% active. inhibition, % at 12.3 µM. AID 651610;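 active means mean replicate inhibition score of at least 50 and every replicate individually at or above 50; inconclusive means only one of the two criteria met; inactive means mean below 50 and not all replicates reaching 50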
ERAP1 inh = ERAP1 (human) enzyme inhibition | recombinant ERAP1, Leu-AMC fluorescence, 60 min | Q9NZ08 | AID 652197 | 340,000 tested, 0.15% active | inhibition, % at 10.7 µM;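 active means mean replicate inhibition of at least 30%, or all replicates individually reaching that 30% level; inactive means mean below 30% and not every replicate reaching it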
MITF act = increases MITF-driven TRPM1 promoter luciferase signal. SK-MEL-5 TRPM1-promoter luciferase, 24 h; % of positive control, neutral wells = 0. activation, % at 12.5 µM. 300,000 tested, 0.75% active. AID 588334;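 active means mean activation of at least 80% with every replicate also reaching 80%; inconclusive means mean reaches 80% but some replicate falls short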
esBAF inh = inhibitors of esBAF chromatin remodeling in mouse ES cells; 350,000 tested, 2% active; Bmi1-luciferase knock-in reporter, 24 h; 100% = twice the neutral-well signal; reporter increase, % at 12.5 µM; in the data active means activation above about 40%; inconclusive means no clear call, values can overlap the other calls;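 further: a rise in the Bmi1 reporter signal indicates esBAF inhibition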
Cneo AK release = Cryptococcus neoformans lysis via adenylate kinase release | 360,000 tested, 0.2% active | AID 651654 | lysis activity, % at 15 µM | C. neoformans lysis, adenylate kinase release luminescence, 4 h; normalised: neutral wells 0, clomiphene wells 100;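 active means mean lysis activity across replicates of at least 80%, whatever share of replicates individually reach that level; inactive means mean lysis activity below 80%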
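Signal: Adenylate kinase release luminescence | Assay system: Log-phase Cryptococcus neoformans yeast cells | Input: Cells at 5 × 10^6 per mL | Buffer or medium: Fresh YPD growth medium | Compound: Single dose | Schedule: Static 4 h at 37 °C with compound, 1 h detection | Controls: Clomiphene | Read-out: Luminescence rise reflecting yeast cell lysis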
A number is an active result; - = inactive; ? = inconclusive; . = not tested or not shown; [ ] = another dose, or the depositor's remark.

SMILES	Wnt bcat act	HIV Env fusion	ERAP1 inh	MITF act	esBAF inh	Cneo AK release
C[C@@H]1CN([C@H](C)CO)C(=O)c2cc(-c3ccncc3)cnc2O[C@@H]1CN(C)S(=O)(=O)c1ccccc1	.	-	-	.	-	-
C[C@H]1CN([C@@H](C)CO)S(=O)(=O)c2ccc(C3=CCCC3)cc2O[C@H]1CN(C)C(=O)c1cccnc1	.	-	-	.	-	-
CCOC(=O)c1[nH]c2ccc(Br)cc2c1NC(=O)CCN1CCOCC1	-	-	34	.	.	-
CC(C)c1ccc(Nc2ncccc2C(=O)O)cc1	-	-	-	-	60	-
COc1ccc2c3c(n(C)c2c1)[C@@H](CO)N(C(=O)C1CCCCC1)CC31CCN(C(=O)c2ccncc2)CC1	.	.	-	.	.	.
COc1ccc(NC(=S)NC(=NS(=O)(=O)c2ccc(Cl)cc2)c2ccccc2)cc1	-	-	-	-	113	-
COc1ccc(NC(=O)COc2cccnc2[N+](=O)[O-])cc1OC	-	-	-	-	-	-
CC[C@@H](CC1CCCCC1)C(=O)N(Cc1ccccc1)c1ccccc1	-	60	-	-	-	-
CC(C)CC(COCc1cccc(C(F)(F)F)c1)N1CCN(C(=O)c2cccc(C(F)(F)F)c2)CCC1=O (centres undefined)	-	67	.	-	-	-
O=CN(/C=C1\Sc2ccccc2C1=O)Cc1ccccc1	-	-	.	-	51	-
CN(C)S(=O)(=O)c1ccc(C(=O)NCCOc2ccc(F)cc2)cc1	-	.	-	-	61	-
CC12CCC(=O)N1C(C(=O)NNC(=O)COc1ccc(Br)cc1)CS2 (centres undefined)	-	-	-	-	-	-
O=C(OCc1c(-c2ccccc2)ncc2ccccc12)N1CCOCC1	37	-	-	101	57	-
O=C(CCSc1ccccn1)Nc1ccc(Br)cc1	62	.	-	-	.	.
Cc1[nH]n(-c2ccccc2)c(=O)c1N=Nc1cccc(C(=O)O)c1	-	58	-	-	-	-
O=C(NCCCc1ccccc1)c1ccc(F)cc1	.	.	.	.	64.5	-
CO[C@H]1CN(C)C(=O)c2ccc(NC(C)=O)cc2OC[C@@H](C)N(C(=O)c2ccccn2)C[C@H]1C	.	-	-	.	-	-
COc1cc2c(cc1[N+](=O)[O-])-c1ccccc1C2	-	-	-	-	41.6	-
O=C(C[C@H]1C[C@@H]2c3cc(NC(=O)C4CCC4)ccc3O[C@@H]2[C@@H](CO)O1)NCC(F)(F)F	.	88.3[16.7 µM]	-	.	-	-
O=C(Cn1nnc(-c2ccccc2)n1)OCc1ccccc1	-	-	.	-	-	-
COCC(=O)N(C)C[C@@H]1Oc2ncc(C#CC(C)(C)O)cc2C(=O)N([C@@H](C)CO)C[C@@H]1C	.	.	-	.	-	-
O=C(O)C1C2CCCCC2=C2CCCCC2C1C(=O)O (centres undefined)	90	-	.	-	-	-
COc1ccc(Cc2c(-c3ccc(C)cc3)nc3ccc(Cl)cn23)c(C)c1	-	-	-	.	65	-
O=C(Oc1ccc(/C=N/NC(=O)c2ccccc2O)cc1)c1ccccc1	.	.	.	-	-	-
CCOC(=O)C(C)Sc1nnc(-c2c[nH]c3ccccc23)n1C (centres undefined)	-	-	-	-	-	-
SMILES	Wnt bcat act	HIV Env fusion	ERAP1 inh	MITF act	esBAF inh	Cneo AK release
CC(Sc1nc2ccccc2s1)C(=O)NCc1ccc2c(c1)OCO2 (centres undefined)	-	-	-	-	51.5	.
CCN(CC)c1ccc(NC(=O)CCCOc2cccc(C)c2)cc1	-	-	-	-	-	.
CCC(C)NS(=O)(=O)c1ccc(S(=O)(=O)N2CCCC3(CCCCC3)C2)cc1 (centres undefined)	-	77	-	-	-	-
COc1ccc(/C(N)=N/OC(=O)c2ccc(OC)c([N+](=O)[O-])c2)cc1OC	-	-	-	-	-	-
Cc1noc(C)c1S(=O)(=O)Nc1ccc2c(c1)C(=O)N([C@H](C)CO)C[C@@H](C)[C@@H](CN(C)S(=O)(=O)c1ccccc1)OCCCC[C@H](C)O2	.	-	-	.	-	-
CCC(C)[C@H](N)c1cn([C@@H](Cc2cc3ccccc3[nH]2)C(=O)N2CCNCC2)nn1 (some centres undefined)	45	-	-	-	-	-
COc1ccc2c3c([nH]c2c1)[C@H](CO)N(C(=O)CN1CCOCC1)CC31CCN(Cc2ccccc2)CC1	.	-	-	.	.	.
CC(=O)c1sc(NC(=O)c2cccc(C)c2)nc1C	-	-	-	-	.	.
CN(C)CCCN1C(=O)c2oc3ccc(Cl)cc3c(=O)c2C1c1cccnc1 (centres undefined)	-	-	-	.	-	-
CN(C)c1cccc(-c2nnc(SCCCC#N)o2)c1	41	-	.	-	-	-

From PubChem BioAssay
